Results as given in article PMC4467529 (Bioorganic & medicinal chemistry, 2015).

Assays:
[1] = In vitro cytotoxicity, Neutral Red assay; type: cell-based; conditions: African green monkey, Vero cells (kidney fibroblasts)
Outline: (§1)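 Cells were kept in RPMI-1640 with 10% bovine calf serum and amikacin 60 mg/L at 37 °C, 5% CO₂. They were seeded at 25,000 cells/well and grown 24 h, then exposed 48 h to test compound diluted in serum-free medium, tested up to 25 μg/ml. Viability was read by Neutral Red, as % decrease versus vehicle. IC50 came from dose curves, in triplicate, with doxorubicin as reference.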

[2] = In vitro cytotoxicity, Neutral Red assay; type: cell-based; conditions: pig, LLC-PK11 pig kidney epithelial cells
Outline: as §1

[3] = In vitro cytotoxicity, Neutral Red assay; type: cell-based; conditions: human, KB oral epidermal carcinoma cells
Outline: (§2)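 Cells grown in RPMI-1640 with 10% bovine calf serum and amikacin (60 mg/L), 37°C, 5% CO₂, 95% humidity. Seeded at 25,000 cells/well, grown 24 h. Test samples diluted in serum-free medium, exposure 48 h. Viable cells counted by Neutral Red uptake; % viability loss against vehicle control. IC50 from dose curves, triplicate, means reported.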

[4] = In vitro cytotoxicity, Neutral Red assay; type: cell-based; conditions: human, BT-549 breast ductal carcinoma cells
Outline: as §1

NF-κB = type: cell-based, human; conditions: Homo sapiens, SW1353, read-out: NF-κB IC50
Outline: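 SW1353 cells were grown in DMEM/F12 with 10% FBS and electroporated with an NF-κB luciferase plasmid (50 μg/mL; 160 V, one 70-ms pulse). They were plated at 1.25 × 10⁵ cells/well for 24 h. […] Parthenolide was the reference; Sp-1 served as control factor.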

[5] = In vitro cytotoxicity, Neutral Red assay; type: cell-based; conditions: human, SK-MEL malignant melanoma cells
Outline: as §1

[6] = In vitro cytotoxicity, Neutral Red assay; type: cell-based; conditions: human, SK-OV-3 ovary carcinoma cells
Outline: as §2

O=c1oc2ccccc2n1CCN1CCN(CCn2c(=O)oc3ccccc32)CC1 [Compound 3a, 3,3′-(piperazine-1,4-diylbis(ethane-2,1-diyl))bis(benzo[d]oxazol-2(3H)-one)]
> 25 mg/L: IC50 at 48 h [1] | IC50 at 48 h [2] | IC50 at 48 h [3] | IC50 at 48 h [4] | IC50 (NF-κB) | IC50 at 48 h [5] | IC50 at 48 h [6]

O=c1sc2ccccc2n1CCN1CCN(CCn2c(=O)sc3ccccc32)CC1 [Compound 3b, 3,3′-(2,2′-(piperazine-1,4-diyl)bis(ethane-2,1-diyl))dibenzo[d]thaizol-2(3H)-one]
> 25 mg/L: IC50 at 48 h [1] | IC50 at 48 h [2] | IC50 at 48 h [3] | IC50 at 48 h [4] | IC50 (NF-κB) | IC50 at 48 h [5] | IC50 at 48 h [6]

O=c1sc2ccccc2n1CCCN1CCN(CCCn2c(=O)sc3ccccc32)CC1 [Compound 3d, 3,3′-(piperazine-1,4-diylbis(propane-3,1-diyl))bis(benzo[d]thiazol-2(3H)-one)]
> 25 mg/L: IC50 at 48 h [1] | IC50 at 48 h [3] | IC50 at 48 h [4] | IC50 (NF-κB) | IC50 at 48 h [5] | IC50 at 48 h [6]

O=c1oc2ccccc2n1CCCN1CCN(CCn2c(=O)oc3ccccc32)CC1 [Compound 5a, 3-(3-(4-(2-(2-oxobenzo[d]oxazol-3(2H)-yl)ethyl)piperazin-1-yl)propyl)benzo[d]oxazol-2(3H)-one]
> 25 mg/L: IC50 at 48 h [1] | IC50 at 48 h [2] | IC50 at 48 h [3] | IC50 at 48 h [4] | IC50 (NF-κB) | IC50 at 48 h [5] | IC50 at 48 h [6]

O=c1sc2ccccc2n1CCCN1CCN(CCn2c(=O)sc3ccccc32)CC1 [Compound 5b, 3-(3-(4-(2-(2-oxobenzo[d]thiazol-3(2H)-yl)ethyl)piperazin-1-yl)propyl)benzo[d]thiazol-2(3H)-one]
> 25 mg/L: IC50 at 48 h [1] | IC50 at 48 h [3] | IC50 at 48 h [4] | IC50 (NF-κB) | IC50 at 48 h [5] | IC50 at 48 h [6]

O=c1oc2ccccc2n1CCCCN1CCN(CCn2c(=O)oc3ccccc32)CC1 [Compound 5c, 3-(2-(4-(4-(2-oxobenzo[d]oxazol-3(2H)-yl)butyl)piperazin-1-yl)ethyl)benzo[d]oxazol-2(3H)-one]
> 25 mg/L: IC50 at 48 h [1] | IC50 at 48 h [2] | IC50 at 48 h [3] | IC50 at 48 h [4] | IC50 (NF-κB) | IC50 at 48 h [5] | IC50 at 48 h [6]

O=c1sc2ccccc2n1CCCCN1CCN(CCn2c(=O)sc3ccccc32)CC1 [Compound 5d, 3-(2-(4-(4-(2-oxobenzo[d]thiazol-3(2H)-yl)butyl)piperazin-1-yl)ethyl)benzo[d]thiazol-2(3H)-one]
> 25 mg/L: IC50 at 48 h [1] | IC50 at 48 h [2] | IC50 at 48 h [3] | IC50 at 48 h [4] | IC50 (NF-κB) | IC50 at 48 h [5] | IC50 at 48 h [6]

O=c1oc2ccccc2n1CCCCCN1CCN(CCCCn2c(=O)oc3ccccc32)CC1 [Compound 5o, 3-(5-(4-(4-(2-oxobenzo[d]oxazol-3(2H)-yl)butyl)piperazin-1-yl)pentyl)benzo[d]oxazol-2(3H)-one]
> 25 mg/L: IC50 at 48 h [2] | IC50 at 48 h [3] | IC50 at 48 h [4] | IC50 (NF-κB) | IC50 at 48 h [5] | IC50 at 48 h [6]
